Screening results: PubChem BioAssay, several laboratories
The list is not random: actives were taken first. Their share in the collection is about 4.2%.
Rad51 HR inh: Rad51 (human) homologous recombination inhibition; hRad51 DNA strand exchange, fluorescence dequenching; inhibition, % at 10 µM; hit rate 0.085% among 200,000; AID 1385;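 active = inhibition above 40% at the single screening dose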
Target sequence (Q06609 whole entry, looked up): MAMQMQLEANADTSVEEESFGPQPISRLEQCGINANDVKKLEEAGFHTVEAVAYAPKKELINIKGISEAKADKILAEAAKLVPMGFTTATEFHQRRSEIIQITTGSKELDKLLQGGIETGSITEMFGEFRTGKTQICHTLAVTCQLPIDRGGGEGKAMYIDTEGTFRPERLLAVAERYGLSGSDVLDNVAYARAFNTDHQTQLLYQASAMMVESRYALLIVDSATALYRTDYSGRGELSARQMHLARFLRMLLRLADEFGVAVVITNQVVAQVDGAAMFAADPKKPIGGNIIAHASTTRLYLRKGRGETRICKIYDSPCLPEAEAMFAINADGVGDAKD
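System: human Rad51 nucleoprotein filaments preassembled on unlabelled ssDNA. Reagent: labelled 47-mer dsDNA for strand exchange. Schedule: 30-min compound preincubation and 15-min exchange, both room temperature. Measured by: FRET fluorescence dequenching, excitation 485 nm, emission 520 nm. Read-out: Fluorescence-based percent inhibition, control- and blank-normalised. Benchmarks: plate controls and plate blanks.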
Cl transport mod: modulates chloride dependent transport by human KCC2 | hit rate 2.2% among 190,000 | B-score of Tl+ flux slope (higher = more flux/activation; lower = inhibition) at 10 µM | AID 1456 | KCC2 cells, thallium flux FluoZin-2 fluorescence;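 active = thallium flux slope and its plate-corrected score both differing from the plate sample mean at a set confidence after two filtering rounds, in either direction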;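 note: slope of fluorescence scaled to starting intensity during 10 to 20 s after thallium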
Autophagy HCS: modulators of autophagy. MEF GFP-LC3 puncta imaging; test concentration mostly 10 µM. hit rate 0.98% among 190,000. calls only at 10 µM (by protocol);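 active = percentage of spot-positive cells more than 3 SD above its plate mean, without a fluorescence outlier flag or 80% toxicity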
Ins promoter up: MIN6 insulin promoter up-regulation; MIN6 insulin promoter-GFP reporter, high-content imaging; stronger effect = higher value; z-score at 5 µM; hit rate 0.3% among 190,000;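 active = z-score above 3 at 5 µM with at least 500 cells counted in the well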
WT yeast gro inh: growth inhibition of WT yeast, mitochondrial fusion screen; mitochondrial fusion phenotypic screen, WT strain; inhibition, % at 10 µM; hit rate 2.1% among 190,000; AID 1362; in the data active = inhibition above about 58%; tested in S. cerevisiae
SKKanGAS inh: SKKanGAS growth inhibition. S. pyogenes SKKanGAS, kanamycin growth, BacTiter-Glo, 6 h. inhibition, % at 7.5 µM. hit rate 1.3% among 300,000. AID 1662;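 active = mean replicate score, as percent of positive control median, at least 50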;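 note: strain carries kanamycin resistance gene driven by streptokinase promoter and grows in 40 µg/ml kanamycin; loss of luminescence reflects streptokinase promoter inhibition or plain growth inhibition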
Numbers stand for hits; – = inactive; ? = inconclusive; · = no result shown; + = active, no number.

SMILES	Rad51 HR inh	Cl transport mod	Autophagy HCS	Ins promoter up	WT yeast gro inh	SKKanGAS inh
COc1cc(/C=C/C(=O)c2ccc3c(c2)OCCO3)cc(Br)c1OCC(=O)N(C)C	·	·	·	·	·	–
Clc1ccc(-n2nnnc2Sc2ncnc3sccc23)cc1	–	–	+	·	·	–
Cc1ccc(Cn2nnc3c(=O)[nH]c(C4CCN(S(=O)(=O)c5cc(C)ccc5C)CC4)nc32)cc1	–	–	–	–	–	?
S=c1[nH]nc(-c2cccnc2)n1/N=C/c1cccs1	–	–	–	–	–	–
CC1=CC2=NC(=O)/C(=C\c3cc(C)n(-c4ccc(F)cc4)c3C)C(=N)N2O1	–	–	–	–	–	–
CCOc1ccc(NC(=O)CN(C)S(=O)(=O)c2ccc(-c3ccc(=O)[nH]n3)s2)cc1	·	·	·	·	·	–
Cc1nc(=O)c(-c2ccccc2)c(C)n1CC1CCCO1 (centres undefined)	–	–	–	–	–	–
COc1cc(SC)ccc1C(=O)Nc1ncc(Cl)cc1Cl	–	–	+	–	–	–
c1ccc(-c2ccccc2OCCCCn2ccnc2)cc1	·	·	·	·	·	–
COc1ccccc1NC(=O)c1cc2cc(Br)ccc2cc1O	–	–	·	·	·	53
CCOc1cc(C(=O)N(C)Cc2cc3ccccc3[nH]c2=O)cc(OCC)c1OCC	–	–	–	–	77.8	–
CCC(=O)Nc1nc(=S)ss1	62.2	·	–	–	–	–
COc1cc(/C=N/N=C(/C(=O)c2ccccc2)c2ccccc2)cc(OC)c1O	·	–	–	–	72.2	–
COc1ccc(C(CNC(=O)c2cc(SC)ccc2Cl)N(C)C)cc1 (centres undefined)	–	–	·	–	·	–
O=C(Nc1ccc(Cl)cc1)c1cccs1	–	–	–	–	–	–
Cc1c(Cl)cccc1NC(=O)Nc1cc(C(C)(C)C)on1	·	·	·	·	·	–
COCCNC(=O)CS(=O)Cc1nc(-c2ccc(OC)cc2)oc1C (centres undefined)	–	·	+	–	–	–
O=C(Nc1cc(Cl)cc(Cl)c1)C(c1ccccc1)N1CCCCC1 (centres undefined)	·	–	–	–	66	–
O=C1N=c2ccccc2=C1c1c(O)n(-c2cccc(F)c2)[nH]c1=O	–	–	–	–	–	–
Cc1nn(-c2ccccc2)c(C)c1-c1nnc(C(F)(F)F)o1	·	·	·	·	·	–
COC(=O)c1ccc(S(=O)(=O)N2Cc3ccccc3C2)cc1	–	–	–	–	–	–
CC(Oc1ccc(Cl)cc1Cl)C(=O)NC1=NN(c2ccccc2)C(=O)C1 (centres undefined)	·	–	–	–	–	93.9
O=C(Nc1ccccc1N1CCN(c2ccccc2)CC1)C12CC3CC(CC(C3)C1)C2	–	–	+	–	–	–
COc1cc(/C=N\NC(=O)CN2CCOCC2)ccc1OCC(=O)Nc1ccc(C)c(C)c1	–	–	–	·	–	–
C/C=C(\C)CN1CCC(n2nccc2NC(=O)CCCc2ccccc2)CC1	·	·	·	·	·	–
SMILES	Rad51 HR inh	Cl transport mod	Autophagy HCS	Ins promoter up	WT yeast gro inh	SKKanGAS inh
Cc1ccc(CC(=O)NC(C)CCc2ccccc2)cc1 (centres undefined)	–	–	–	–	–	–
Cc1ccc(C(C)C)c(OCC(=O)NCC(c2cccs2)N2CCOCC2)c1 (centres undefined)	·	·	·	·	·	–
CCC(=O)OCCNc1cc(Sc2nc3ccccc3s2)c2nonc2c1[N+](=O)[O-]	–	–	–	–	94.7	?
CC(C)(C)c1ccc(NC(=O)COC(=O)c2ccc(NS(=O)(=O)c3ccc(F)c(F)c3)cc2)cc1	–	–	–	–	–	54.0
CC(c1ccncc1)C(C)c1ccncc1 (centres undefined)	·	·	·	·	·	–
COc1ccc(CNC(=O)C2CCCN(C(=O)Nc3ccc(OC)cc3)C2)cc1 (centres undefined)	·	·	·	·	·	–
CCCCNC(=O)c1ccc2c(=O)n(CCCOCC)c(=S)[nH]c2c1	–	–	–	–	–	–
COCCn1c(SCC(=O)Nc2cc(C)on2)nnc1-c1ccccc1	·	·	·	·	·	–
O=C(NCCCN1CCCC1=O)c1cccc(S(=O)(=O)Nc2ccc(Br)cc2)c1	·	·	·	·	·	–
CCn1nc(C(=O)Nc2nc3ccc(C)cc3s2)c2ccccc2c1=O	–	–	+	–	–	–
Cc1nccn1CCCNCc1c(C(=O)N2CCCCCCC2)nc2ccc(Cl)cn12	·	–	–	–	–	–
CCN(CC)CCNc1nc(-c2ccco2)c2c(c1C#N)CC(C)(C)OC2	–	–	–	·	–	·
CC(C)C1C(c2ccccc2)N(C)C(c2ccccc2)CC1(O)c1ccccc1 (centres undefined)	–	·	–	–	–	88
CCc1ccc(C(=O)COC(=O)[C@@H](NC(N)=O)[C@@H](C)CC)cc1	–	–	–	–	–	–
FC(F)(F)c1ccc(Cl)c(N/N=C/c2ccc(N3CCOCC3)s2)c1	–	–	–	–	58	–
O=C(Nc1ccccn1)c1ccco1	–	–	–	–	70.0	–
NC(=O)c1cc[n+](CC2=C(C(=O)O)N3C(=O)[C@@H](NC(=O)C(c4ccccc4)S(=O)(=O)[O-])[C@H]3SC2)cc1 (some centres undefined)	–	–	–	·	–	–
N#C/C(=N\Nc1cccc(C(F)(F)F)c1)C(=O)c1csc(-c2cccnc2)n1	–	-6.1	·	–	·	–
Nc1c(-c2ccccc2)c(CSc2nc3ccccc3[nH]2)nn1-c1cccc(Cl)c1	–	–	–	–	71	103
O=C(Nc1nc(-c2ccccn2)cs1)c1cc2ccccc2o1	–	–	–	–	–	104
CN1CCN(C(c2ccc(Br)cc2)c2cc(Cl)c3cccnc3c2O)CC1 (centres undefined)	·	·	·	·	·	69.2
Cc1ccc(C(=O)NC(=S)Nc2cccc3c(C)cc(C)nc23)cc1	–	–	–	–	–	78.5
Cc1nc(Nc2ccccc2Br)c2nnn(Cc3ccccc3)c2n1	·	·	·	·	·	–
Cc1nnc(SCc2ccc(C(=O)O)cc2)s1	–	·	–	·	–	–
